Measured values: ChEMBL document CHEMBL1177857, “Functionalized aurones as inducers of NAD(P)H:quinone oxidoreductase 1 that activate AhR/XRE and Nrf2/ARE signaling pathways: synthesis, evaluation and SAR” (Eur J Med Chem, 2010)
The source made the active and inactive calls. The calls are words filed in the database; no cut-off is given here.

Assays:
[1] = Cytotoxicity against mouse Hepa-1c1c7 cells assessed as cell survival at 5 uM after 48 hrs by MTT assay; type: cell-based; details: read-out: Activity
In short: (§1)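 MTT (0.5 mg/ml) added for 3 h at 37 °C, formazan dissolved in DMSO and read at 590 nm. Survival (%) = (A treated − A blank)/(A untreated − A blank) × 100.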

[2] = target: T1, CYP1A1 (Mus musculus, UniProt P30561); test: Induction of Ah receptor in mouse Hepa-1c1c7 cells assessed as induction of CYP1A1 activity at 10 uM after 48 hrs by EROD assay relative to control; type: cell-based; details: probe ethoxyresorufin (EROD), read-out: FC
T1 sequence (P30561 whole entry): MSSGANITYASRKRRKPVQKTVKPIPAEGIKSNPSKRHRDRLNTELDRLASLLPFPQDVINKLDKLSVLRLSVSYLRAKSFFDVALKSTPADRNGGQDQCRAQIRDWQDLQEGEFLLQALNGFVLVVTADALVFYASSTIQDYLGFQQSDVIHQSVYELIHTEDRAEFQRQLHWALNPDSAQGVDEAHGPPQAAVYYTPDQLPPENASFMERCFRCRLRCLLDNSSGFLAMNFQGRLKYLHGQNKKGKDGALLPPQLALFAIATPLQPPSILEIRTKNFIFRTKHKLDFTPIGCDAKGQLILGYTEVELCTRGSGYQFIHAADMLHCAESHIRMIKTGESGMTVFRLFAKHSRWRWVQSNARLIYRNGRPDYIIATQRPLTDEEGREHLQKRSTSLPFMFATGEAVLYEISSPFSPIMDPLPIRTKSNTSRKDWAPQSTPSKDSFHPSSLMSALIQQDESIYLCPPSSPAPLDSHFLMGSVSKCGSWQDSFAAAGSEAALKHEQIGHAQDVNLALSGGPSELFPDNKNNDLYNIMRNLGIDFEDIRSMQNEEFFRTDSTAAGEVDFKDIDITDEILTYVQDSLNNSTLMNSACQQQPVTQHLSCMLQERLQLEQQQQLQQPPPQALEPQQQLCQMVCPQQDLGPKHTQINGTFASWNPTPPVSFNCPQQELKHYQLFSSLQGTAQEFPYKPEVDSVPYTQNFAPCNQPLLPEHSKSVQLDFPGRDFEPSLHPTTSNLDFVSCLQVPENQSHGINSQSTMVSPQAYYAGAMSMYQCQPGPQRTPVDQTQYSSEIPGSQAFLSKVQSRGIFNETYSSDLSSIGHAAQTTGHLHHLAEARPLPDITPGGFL
In short: (§2)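 Hepa1c1c7 cells at 10⁴/well grown 24 h, then given compound at one fixed concentration for 48 h. After a PBS wash, cells incubated 40 min at 37 °C with 5 µM 7-ethoxyresorufin plus 2 mM salicylamide. Resorufin fluorescence read at ex 530/em 590 nm. Fold induction = (F cells+compound − F blank)/(F control − F blank); mean ± SD, n = 3.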

[3] = Induction of NQO1 activity in mouse Hepa-1c1c7 cells at 5 uM after 48 hrs relative to control
[4] = Cytotoxicity against mouse Hepa-1c1c7 cells assessed as cell survival at 25 uM after 48 hrs by MTT assay; type: cell-based; details: read-out: Activity; in short: as §1
[5] = target: T1, CYP1A1; test: Induction of Ah receptor in mouse Hepa-1c1c7 cells assessed as induction of CYP1A1 activity at 25 uM after 48 hrs by EROD assay relative to control; type: cell-based; details: probe ethoxyresorufin (EROD), read-out: FC; in short: as §2
[6] = Induction of NQO1 activity in mouse Hepa-1c1c7 cells at 25 uM after 48 hrs relative to control
[7] = Induction of NQO1 activity in mouse Hepa-1c1c7 cells at 1 uM after 48 hrs relative to control
[8] = target: T1, CYP1A1; test: Induction of Ah receptor in mouse Hepa-1c1c7 cells assessed as induction of CYP1A1 activity at 5 uM after 48 hrs by EROD assay relative to control; type: cell-based; details: probe ethoxyresorufin (EROD), read-out: FC; in short: as §2
[9] = target: NAD(P)H dehydrogenase [quinone] 1 (Homo sapiens) (UniProt P15559); test: Induction of […] NQO1 activity in mutant mouse BPrc1 cells assessed as concentration require for 2 fold induction after 48 hrs; type: cell-based
In short: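 Mutant Hepa1c1c7 line (Bp^rc1, defective Ah-receptor pathway) seeded at 10⁴ cells/well for 24 h, then exposed to compound for 48 h; final DMSO ≤0.5%. Cells lysed with 0.8% digitonin/2 mM EDTA. NQO1 read by menadione-driven MTT reduction (NADP, glucose-6-phosphate regenerating system, FAD, pH 7.4), stopped after 5 min with dicoumarol, A590. Activity taken relative to blank and control wells; CD = concentration doubling basal activity; mean ± SD of 3 determinations.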

[10] = tested on: Hepa-1c1c7; test: Induction of human NQO1 gene expression in mouse Hepa-1c1c7 cells co-transfected with pGL3-ARE at 10 to 25 uM after 24 hrs by luciferase reporter gene assay; type: functional, cell-based
In short: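 Hepa1c1c7 cells at about 50% confluency co-transfected with pGL3-ARE firefly luciferase (human NQO1 ARE) and pRL-CMV Renilla as transfection control. After 24 h, cells exposed to compound (10 or 25 µM). Dual luciferase read-out expressed as fold over control; mean ± SD of 3 independent transfections, t-test.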

[11] = tested on: Hepa-1c1c7; test: Induction of TrxR activity in mouse Hepa-1c1c7 cells at 10 uM after 24 hrs; type: cell-based
In short: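 Hepa1c1c7 cells treated with compound at 10 µM for 24 h. Digitonin/EDTA lysate (25 µg) incubated 20 min at 37 °C with 85 mM HEPES pH 7.6, 0.3 mM insulin, 660 µM NADPH, 2.5 mM EDTA and 5 µM human thioredoxin. Reaction quenched with DTNB in guanidine; A412 read, minus no-thioredoxin background. Fold versus control, mean ± SEM, n = 3.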

NAD(P)H dehydrogenase [quinone] 1 (Homo sapiens), sequence (P15559 whole entry): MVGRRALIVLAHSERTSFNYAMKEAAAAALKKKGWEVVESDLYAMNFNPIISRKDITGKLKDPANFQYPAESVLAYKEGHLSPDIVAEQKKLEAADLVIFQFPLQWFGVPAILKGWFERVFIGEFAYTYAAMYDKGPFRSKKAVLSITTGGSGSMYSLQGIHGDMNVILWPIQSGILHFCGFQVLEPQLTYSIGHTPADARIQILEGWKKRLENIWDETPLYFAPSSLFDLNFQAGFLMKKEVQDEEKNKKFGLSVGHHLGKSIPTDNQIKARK

Row | fold change (FC) [3] | fold change (FC) [6] | SMILES | viability at 48 h, 5 µM [1] [%] | viability at 48 h, 25 µM [4] [%] | further results
1 | 2.53 |  | COc1cc(OC)c2c(c1)O/C(=C\c1cccc(O)c1O)C2=O | 88 |  | fold induction at 48 h, 10 µM [2]: 0.97
2 | 1.79 | 3.57 | COc1cc(OC)c2c(c1)OC(=O)/C2=C\c1ccccc1OC | 118 | 107 | fold induction at 48 h, 25 µM [5]: 1.03
3 | 2.65 |  | O=C1/C(=C/c2ccccc2O)Oc2ccc(O)cc21 | 99 | 104 | fold induction at 48 h, 10 µM [2]: 2.01
4 | 1.51 | 2.55 | O=C1/C(=C/c2ccc(Cl)cc2)Oc2cc(O)ccc21 [6-HYDROXY-4'-CHLORO AURONE] | 120 |  | fold induction at 48 h, 25 µM [5]: 1.24
5 | 1.43 | 2.1 | COc1cc(OC)c2c(c1)OC(=O)/C2=C\c1ccccc1 | 100 | 96 | fold induction at 48 h, 25 µM [5]: 1.04
6 | 1.45 | 2.11 | O=C1/C(=C/c2ccccc2O)Oc2cc(O)ccc21 | 113 | 102 | fold induction at 48 h, 25 µM [5]: 1.07
7 | 1.2 | 2.07 | COc1cc(OC)c2c(c1)O/C(=C\c1cccc(O)c1)C2=O | 104 | 100 | fold induction at 48 h, 25 µM [5]: 1.16
8 | 2.49 |  | O=C1Oc2ccc(O)cc2/C1=C/c1ccc(Cl)cc1 | 90 |  | fold induction at 48 h, 10 µM [2]: 1.04
9 | 3.1 |  | COc1ccccc1/C=C1\Oc2ccc(O)cc2C1=O | 97 | 95 | fold induction at 48 h, 25 µM [5]: 1.68
10 |  |  | COc1cc(OC)c2c(c1)O/C(=C\c1ccccc1F)C2=O | 66 |  | fold change (FC) [7]: 2.6
11 | 1.23 | 1.95 | O=C1/C(=C/c2ccc(O)cc2)Oc2cc(O)cc(O)c21 | 105 | 98 | fold induction at 48 h, 25 µM [5]: 1.05
12 | 2.26 |  | COc1cc(OC)c2c(c1)O/C(=C\c1ccccn1)C2=O | 92 |  | fold induction at 48 h, 10 µM [2]: 0.98
13 | 3.98 |  | COc1cc(OC)c2c(c1)O/C(=C\c1cccc(Cl)c1)C2=O | 103 |  | fold induction at 48 h, 5 µM [8]: 1.18
14 | 4.68 |  | O=C1/C(=C/c2cccc(Cl)c2)Oc2ccc(O)cc21 | 101 |  | fold induction at 48 h, 10 µM [2]: 2.95
15 | 5.6 |  | COc1cc(OC)c2c(c1)O/C(=C\c1ccccc1Cl)C2=O | 105 |  | fold induction at 48 h, 5 µM [8]: 1.55
16 |  |  | COc1cc(OC)c2c(c1)O/C(=C\c1ccc(F)cc1)C2=O | 93 |  | fold change (FC) [7]: 2.16
17 |  |  | O=c1cc(-c2ccccc2)oc2ccc3ccccc3c12 |  |  | Activity [9]: inactive
18 | 2.43 |  | O=C1Oc2ccc(O)cc2/C1=C/c1ccccc1O | 115 |  | fold induction at 48 h, 10 µM [2]: 1.12

Row | fold change (FC) [3] | fold change (FC) [6] | SMILES | viability at 48 h, 5 µM [1] [%] | viability at 48 h, 25 µM [4] [%] | further results
19 | 1.64 | 2.92 | O=C1/C(=C/c2cccc(O)c2)Oc2cc(O)ccc21 | 112 | 106 | fold induction at 48 h, 25 µM [5]: 1.08
20 | 1.55 |  | COc1cc(OC)c2c(c1)OC(Cc1ccccc1O)C2=O (stereo not drawn) | 102 |  | Activity [10]: inactive; Activity [11]: inactive
21 | 2.64 |  | O=C1/C(=C/c2ccccc2Cl)Oc2cc(O)cc(O)c21 | 101 |  | fold induction at 48 h, 10 µM [2]: 1.18
22 | 0.46 | 0.61 | COc1ccccc1/C=C1\Oc2cc(O)ccc2C1=O | 95 | 96 | 
23 | 1.14 | 1.85 | O=C1/C(=C/c2ccccc2)Oc2cc(O)ccc21 | 115 | 110 | 
24 | 2.2 |  | O=C1/C(=C/c2ccccc2F)Oc2cc(O)cc(O)c21 | 110 | 96 | fold induction at 48 h, 10 µM [2]: 1
25 | 1.36 | 1.37 | COc1cc(OC)c2c(c1)O/C(=C\c1ccc(C#N)cc1)C2=O | 91 | 95 | 
26 | 2.12 |  | COc1cc(OC)c2c(c1)OC(=O)/C2=C\c1ccccc1Cl | 90 |  | fold induction at 48 h, 10 µM [2]: 0.97
27 | 1.59 | 0.9 | Cc1ccc(/C=C2\Oc3cc(O)ccc3C2=O)cc1 | 98 | 100 | 
28 | 1.82 | 4.5 | COc1cc(OC)c2c(c1)O/C(=C\c1ccncc1)C2=O | 101 | 110 | fold induction at 48 h, 25 µM [5]: 1.73
29 | 4.47 |  | COc1cc(OC)c2c(c1)O/C(=C\c1cccc(F)c1)C2=O | 89 |  | fold induction at 48 h, 5 µM [8]: 1.48
30 | 1.64 | 1.83 | O=C1Oc2ccc(O)cc2/C1=C/c1cccc(O)c1 | 95 | 87 | 
31 | 1.29 | 1.66 | O=C1/C(=C/c2cccc(O)c2)Oc2ccc(O)cc21 | 98 | 89 | 
32 | 1.15 | 0.82 | COc1ccc(/C=C2\Oc3cc(O)cc(O)c3C2=O)cc1 | 109 | 114 | 
33 | 1.15 | 1.37 | O=C1Oc2ccc(O)cc2/C1=C/c1ccccc1 | 89 | 94 | 
34 | 1.25 | 1.4 | COc1cc(OC)c2c(c1)O/C(=C\c1ccc(N3CCN(C)CC3)cc1)C2=O | 93 | 89 | 
35 | 2.15 |  | COc1cccc(/C=C2\Oc3cc(O)cc(O)c3C2=O)c1 | 112 |  | fold induction at 48 h, 10 µM [2]: 1.13
36 | 2.85 |  | O=C1/C(=C/c2cccc(Cl)c2)Oc2cc(O)ccc21 | 111 | 98 | fold induction at 48 h, 10 µM [2]: 1.05

Row | SMILES | fold change (FC) [3] | fold change (FC) [6] | viability at 48 h, 5 µM [1] [%] | viability at 48 h, 25 µM [4] [%] | further results
37 | COc1cc(/C=C2\Oc3cc(O)cc(O)c3C2=O)ccc1O | 1.53 | 2.54 | 97 | 98 | fold induction at 48 h, 25 µM [5]: 1.06
